Measured values as given in ChEMBL document CHEMBL1811904, “Preventive oral treatment with resveratrol pro-prodrugs drastically reduce colon inflammation in rodents” (J Med Chem, 2010).
Blank lines part the entries; values can stand above or below the molecule they belong to. Activity calls are given as the source filed them. No cut-off for these calls is given here.

How the values were obtained:
[1] = tested on: CCD-18Co; assay: Antiinflammatory activity in human CCD-18Co cells assessed inhibition of IL1beta-induced PGE2 production at 1 to 7.5 uM after 18 hrs; format: functional, cell-based
[2] = Cytotoxicity against human CCD-18Co cells at >10 uM after 8 hrs by MTT assay; format: cell-based
[3] = tested on: Mus musculus; assay: (§1) Antiinflammatory activity in C57BL/6J mouse model of DSS-induced colon inflammation assessed as reduction of colon MIG level at 2.1 mg/kg/day, po for 21 days followed by compound dosing for 8 days co-administered with DSS followed by 2.1 mg/kg/day, po dosing for 6 days in absence of DSS measured on days 29 and day 35 by chemiluminescence assay; format: functional, organism-based
Method in brief: (§2)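 After 21 days of chow with compound at 2.1 mg/kg day and 8 days of 1% DSS, distal colon mucosa (40 mg) homogenized in PBS with protease inhibitors and spun 15,000g, 30 min, 4 °C. Supernatants pooled per group to 300 µg protein and run on a 40-cytokine mouse inflammation antibody array. Chemiluminescent detection, densitometry; duplicate measurements.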

[4] = tested on: Mus musculus; assay: as §1, with “TNFRp55” for “MIG”; format: functional, organism-based; method in brief: as §2
[5] = tested on: Mus musculus; assay: as §1, with “in disease activity index” for “of colon MIG level”, “35” for “35 by chemiluminescence assay”; format: functional, organism-based
Method in brief: (§3)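 Diet supplemented at 2.1 mg/kg day for 21 days before 8 days of 1% DSS in sterilized drinking water ad libitum; n=10 per group. Body weight followed through DSS and recovery phases; DAI combines stool blood, stool consistency and weight loss. ANOVA with Tukey post-hoc, mean ± SD.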

[6] = tested on: Mus musculus; assay: as §1, with “preservation” for “reduction”, “mucosal architecture” for “colon MIG level”, “35” for “35 by chemiluminescence assay”; format: functional, organism-based
Method in brief: (§4)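 Standard chow with compound at 2.1 mg/kg day for 21 days, then 1% DSS in sterilized drinking water ad libitum for the last 8 days (29 days total); n=10 per group, with control and DSS-only groups. Distal colon sections stained with hematoxylin and eosin and scored by Araki system: 0-4 each for surface epithelial loss, crypt destruction, inflammatory cell infiltration (max 12); mean ± SEM, Kruskal-Wallis then Mann-Whitney.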

[7] = tested on: Mus musculus; assay: as §1, with “reduction in morphological signs” for “reduction”, “cell damage” for “colon MIG level”, “35” for “35 by chemiluminescence assay”; format: functional, organism-based; method in brief: as §4
[8] = tested on: CCD-18Co; assay: Antiinflammatory activity in human CCD-18Co cells assessed as inhibition of IL1beta-induced PGE2 production at 2.5 to 25 uM after 18 hrs; format: functional, cell-based
[9] = tested on: Mus musculus; assay: Antiinflammatory activity in C57BL/6J mouse model of DSS-induced colon inflammation assessed as reduction in disease activity index at 2.1 mg/kg/day, po for 8 days co-administered with DSS measure on day 8; format: functional, organism-based
Method in brief: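 No pre-feeding: compound co-administered with 1% DSS in drinking water for 8 days at 2.1 mg/kg day; n=14 per group, with DSS-only and untreated control groups. DAI scored from stool blood, stool form and weight loss.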

[10] = tested on: Mus musculus; assay: (§5) Increase in Bifidobacterial count in C57BL/6J mouse distal colon mucosa with DSS-induced colon inflammation at 2.1 mg/kg/day, po for 21 days followed by compound dosing for 8 days co-administered with DSS followed by 2.1 mg/kg/day, po dosing for 6 days in absence of DSS by fecal microbiota analysis relative to control; format: functional, organism-based
Method in brief: (§6)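 Fecal samples collected on days 0, 21 (before DSS) and 29 (after 8 days of 1% DSS) from mice fed 2.1 mg/kg day compound in chow. Bifidobacteria, lactobacilli, clostridia, enterobacteria and E. coli counted; ANOVA with Tukey post-hoc, mean ± SD.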

[11] = tested on: Mus musculus; assay: as §1, with “IL6” for “MIG”; format: functional, organism-based; method in brief: as §2
[12] = tested on: Mus musculus; assay: Effect on body weight in C57BL/6J mouse model of DSS-induced colon inflammation at 2.1 mg/kg/day, po for 21 days followed by compound dosing for 8 days co-administered with DSS followed by 2.1 mg/kg/day, po dosing for 6 days in absence of DSS measured on days 29 and day 35; format: functional, organism-based; method in brief: as §3
[13] = tested on: Mus musculus; assay: as §1, with “MIP1gamma” for “MIG”; format: functional, organism-based; method in brief: as §2
[14] = tested on: Mus musculus; assay: as §5, with “Lactobacilli” for “Bifidobacterial”; format: functional, organism-based; method in brief: as §6
[15] = tested on: Mus musculus; assay: as §5, with “Reduction” for “Increase”, “Escherichia coli” for “Bifidobacterial”; format: functional, organism-based; method in brief: as §6
[16] = tested on: Caco-2; assay: Metabolic stability in human Caco2 cells after 6 hrs by LC-MS-MS analysis; format: ADME, cell-based; conditions: caco-2, 6 h
Method in brief: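 Compounds incubated with human colon Caco-2 cells; cell media sampled at 6 h and analyzed by LC-MS-MS for parent compound and hydrolysis/conjugation products.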

[17] = tested on: Mus musculus; assay: as §5, with “Clostridia” for “Bifidobacterial”; format: functional, organism-based; method in brief: as §6
[18] = tested on: CCD-18Co; assay: Antiinflammatory activity in human CCD-18Co cells assessed inhibition of IL1beta-induced PGE2 production at 1 uM after 18 hrs; format: functional, cell-based
[19] = tested on: Stomach; assay: Stability in C57BL/6J mouse stomach at 84 mg/kg administered through intragastric route measured after 8 hrs by HPLC-MS-MS analysis; format: ADME, organism-based; parameters: dose 84 mg/kg, route intragastric; conditions: in vivo, po
Method in brief: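 Healthy mice given 84 mg/kg by intragastric probe in ethanol:water (5:95, v:v); n=24 per group, three killed at each of 0.25, 0.5, 1, 2, 4, 8, 12 and 24 h. Stomach contents analyzed by HPLC-MS-MS for parent compounds and metabolites; AUC and Cmax derived.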

SMILES: CCCCCCCCCCCCCCCC(=O)OC[C@H]1O[C@@H](Oc2cc(O)cc(/C=C/c3ccc(O)cc3)c2)[C@H](O)[C@@H](O)[C@@H]1O
- inhibition [1]: Active
- Activity [2]: Toxic

SMILES: OC[C@H]1O[C@@H](Oc2cc(O)cc(/C=C/c3ccc(O)cc3)c2)[C@H](O)[C@@H](O)[C@@H]1O
- Activity [3]: Active
- Activity [4]: Active
- Activity [5]: inactive
- Activity [6]: Active
- Activity [7]: Active
- inhibition [8]: inactive
- Activity [9]: inactive
- Activity [10]: inactive
- Activity [11]: Active
- Activity [12]: inactive
- Activity [13]: Active
- Activity [14]: inactive

SMILES: CCCCCCCCCCCCCCCCCC(=O)OC[C@H]1O[C@@H](Oc2cc(O)cc(/C=C/c3ccc(O)cc3)c2)[C@H](O)[C@@H](O)[C@@H]1O
- inhibition [1]: Active
- Activity [2]: Toxic

SMILES: OC[C@H]1O[C@@H](Oc2ccc(/C=C/c3cc(O)cc(O)c3)cc2)[C@H](O)[C@@H](O)[C@@H]1O
- inhibition [8]: Active

SMILES: CCCCCCCCCCCC(=O)OC[C@H]1O[C@@H](Oc2cc(O)cc(/C=C/c3ccc(O)cc3)c2)[C@H](O)[C@@H](O)[C@@H]1O
- inhibition [1]: Active
- Activity [2]: Toxic

SMILES: OC[C@H]1O[C@@H](Oc2ccc(/C=C/c3cc(O)cc(O[C@@H]4O[C@H](CO)[C@@H](O)[C@H](O)[C@H]4O)c3)cc2)[C@H](O)[C@@H](O)[C@@H]1O
- inhibition [8]: inactive

SMILES: CCCC(=O)OC[C@H]1O[C@@H](Oc2cc(O)cc(/C=C/c3ccc(O)cc3)c2)[C@H](O)[C@@H](O)[C@@H]1O
- Activity [15]: Active
- Activity [3]: Active
- Activity [4]: Active
- Activity [5]: Active
- Activity [6]: Active
- inhibition [1]: Active
- Activity [7]: Active
- Stability [16]: Stable
- Activity [17]: Active
- Activity [9]: inactive
- Activity [10]: Active
- Activity [11]: Active
- Activity [12]: Active
- Activity [13]: Active
- Activity [14]: Active

SMILES: OC[C@H]1O[C@@H](Oc2cc(/C=C/c3ccc(O)cc3)cc(O[C@@H]3O[C@H](CO)[C@@H](O)[C@H](O)[C@H]3O)c2)[C@H](O)[C@@H](O)[C@@H]1O
- Activity [3]: Active
- Activity [4]: Active
- Activity [5]: inactive
- Activity [6]: Active
- Activity [7]: Active
- inhibition [8]: inactive
- Activity [9]: inactive
- Activity [10]: inactive
- Activity [11]: Active
- Activity [12]: inactive
- Activity [13]: Active
- Activity [14]: inactive

- Stability [16]: Stable
- Stability [19]: Stable
SMILES: Oc1ccc(/C=C/c2cc(O)cc(O)c2)cc1 [RESVERATROL]
- Activity [15]: Active
- Activity [3]: Active
- Activity [4]: Active
- Activity [5]: inactive
- Activity [6]: Active
- Activity [7]: Active
- inhibition [8]: Active
- inhibition [18]: Active
- Activity [17]: Active
- Activity [9]: inactive
- Activity [10]: inactive
- Activity [11]: Active
- Activity [12]: inactive
- Activity [13]: Active
- Activity [14]: inactive

SMILES: CCCCCCCC(=O)OC[C@H]1O[C@@H](Oc2cc(O)cc(/C=C/c3ccc(O)cc3)c2)[C@H](O)[C@@H](O)[C@@H]1O
- Activity [15]: Active
- Activity [3]: Active
- Activity [4]: Active
- Activity [5]: Active
- Activity [6]: Active
- inhibition [1]: Active
- Activity [7]: Active
- Stability [16]: Stable
- Activity [17]: Active
- Activity [9]: inactive
- Activity [10]: Active
- Activity [11]: Active
- Activity [12]: Active
- Activity [13]: Active
- Activity [14]: Active
